Experimental data reported in ChEMBL document CHEMBL5316292 (J Med Chem, 2023).
Activity calls are given as the source filed them. The calls are words filed in the database; no cut-off is given here.

Tests used:
VCaP [1] = experiment: Downregulation of PSA […] expression in human VCaP cells incubated for 24 hrs by qRT-PCR analysis; type: functional, cell-based; details: dose 25-2500 nM
Method in brief: (§1)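 VCaP cells grown to 50% confluence, then treated with compound or DMSO (Methods state 16 h, legend states 24 h). Total RNA isolated, cDNA made from 1 µg RNA, SYBR Green qPCR run in triplicate. Expression by ΔΔCt, normalised to GAPDH. Three independent experiments, SEM.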

[2] = target: T1, Bromodomain-containing protein 2 (Homo sapiens, UniProt P25440); experiment: Binding affinity to human partial length BRD2 BD2 (E348 to D455 residues) expressed in bacterial expression system assessed as change in melting temperature at 50 uM at 20 to 85 degreeC by SYPRO orange staining based thermal shift assay
Method in brief: (§2)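 DSF thermal shift. 10 µM BD in 50 mM HEPES, 500 mM NaCl pH 7.5, with 50 µM compound or DMSO-matched control and 1:1000 Sypro Orange (ex 465/em 590 nm). Ramp 20–85 °C at 0.03 °C/s. Tm taken as the midpoint between fluorescence max and min. At least three independent experiments, SEM in °C.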
Target sequence in this assay (P25440 whole entry, looked up, the tested form may be a part): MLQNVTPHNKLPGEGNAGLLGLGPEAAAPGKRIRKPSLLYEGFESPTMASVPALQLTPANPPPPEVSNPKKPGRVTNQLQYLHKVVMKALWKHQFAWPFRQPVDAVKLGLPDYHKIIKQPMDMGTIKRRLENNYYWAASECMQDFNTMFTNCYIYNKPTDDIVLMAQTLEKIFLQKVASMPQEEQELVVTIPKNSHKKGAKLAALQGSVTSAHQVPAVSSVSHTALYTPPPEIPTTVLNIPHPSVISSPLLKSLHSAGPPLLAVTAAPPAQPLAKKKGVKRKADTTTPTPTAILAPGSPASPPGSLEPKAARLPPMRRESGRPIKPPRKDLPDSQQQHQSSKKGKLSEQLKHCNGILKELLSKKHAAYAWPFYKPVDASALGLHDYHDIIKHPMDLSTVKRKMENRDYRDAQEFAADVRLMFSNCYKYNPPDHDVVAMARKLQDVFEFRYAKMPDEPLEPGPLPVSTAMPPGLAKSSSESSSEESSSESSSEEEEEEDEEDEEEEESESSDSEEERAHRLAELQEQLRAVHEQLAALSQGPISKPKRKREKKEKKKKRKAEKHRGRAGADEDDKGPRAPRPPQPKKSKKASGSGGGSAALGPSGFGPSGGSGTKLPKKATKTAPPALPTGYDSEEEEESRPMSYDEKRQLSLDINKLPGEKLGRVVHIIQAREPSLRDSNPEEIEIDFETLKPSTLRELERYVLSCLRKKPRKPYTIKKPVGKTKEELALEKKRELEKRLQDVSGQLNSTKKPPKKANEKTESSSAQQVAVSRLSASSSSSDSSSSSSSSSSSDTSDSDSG

[3] = target: T1, Bromodomain-containing protein 2; experiment: Binding affinity to human partial length BRD2 BD1 (K71 to N194 residues) expressed in bacterial expression system assessed as change in melting temperature at 50 uM at 20 to 85 degreeC by SYPRO orange staining based thermal shift assay; method in brief: as §2
Target sequence in this assay (P25440 whole entry, looked up, the tested form may be a part): as above

PC-3 = experiment: Antiproliferative activity against androgen-insensitive human PC-3 cells assessed as reduction in cell viability measured after 72 hrs by MTS assay; type: functional, cell-based; details: PC-3, 72 h
Method in brief: (§3)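 MTS viability assay run in triplicate wells. Serial dilutions in DMSO were given, with DMSO as negative control and doxorubicin as positive control, and incubated 72 h. MTS reagent was added for 2 h and absorbance read at 490 nm. % cytotoxicity = (A_medium − A_treatment)/A_medium × 100. EC50 ± SD was taken from dose-response curves of at least three independent experiments.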

[4] = target: T2, Bromodomain-containing protein 3 (Homo sapiens, UniProt Q15059); experiment: Induction of BRD3 degradation in human MDA-MB-231 cells at 0.025 to 2.5 uM incubated for 24 hrs by qRT-PCR analysis; type: cell-based; details: dose 0.025-2.5 µM
Method in brief: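 MDA-MB-231 cells treated for 24 h at doses rising tenfold from 25 nM to 2.5 µM. Gene expression measured by qRT-PCR. SEM, n = 3.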
Target sequence in this assay (Q15059 2-726 limits assumed): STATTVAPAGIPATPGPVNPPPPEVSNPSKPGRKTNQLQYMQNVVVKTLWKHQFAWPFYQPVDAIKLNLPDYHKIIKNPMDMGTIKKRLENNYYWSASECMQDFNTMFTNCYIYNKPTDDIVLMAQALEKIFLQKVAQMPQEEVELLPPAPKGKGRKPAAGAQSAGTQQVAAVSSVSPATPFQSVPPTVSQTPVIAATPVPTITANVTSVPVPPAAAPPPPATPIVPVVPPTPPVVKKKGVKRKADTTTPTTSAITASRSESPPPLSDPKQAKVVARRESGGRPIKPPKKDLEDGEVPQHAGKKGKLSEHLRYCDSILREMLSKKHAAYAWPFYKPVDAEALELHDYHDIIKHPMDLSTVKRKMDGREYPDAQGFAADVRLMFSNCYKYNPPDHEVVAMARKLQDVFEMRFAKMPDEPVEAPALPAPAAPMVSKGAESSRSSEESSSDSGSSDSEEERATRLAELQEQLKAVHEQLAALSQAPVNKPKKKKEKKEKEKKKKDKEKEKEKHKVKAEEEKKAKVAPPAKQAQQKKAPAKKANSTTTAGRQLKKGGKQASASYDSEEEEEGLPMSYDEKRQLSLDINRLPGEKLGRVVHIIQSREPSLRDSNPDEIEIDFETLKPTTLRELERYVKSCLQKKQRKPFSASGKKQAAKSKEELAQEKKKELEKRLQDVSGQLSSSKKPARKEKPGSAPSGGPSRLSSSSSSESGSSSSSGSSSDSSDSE

[5] = target: T3, Bromodomain testis-specific protein (Homo sapiens, UniProt Q58F21); experiment: Binding affinity to human partial length BRDT BD1 (N21 to E137 residues) expressed in bacterial expression system assessed as change in melting temperature at 50 uM at 20 to 85 degreeC by SYPRO orange staining based thermal shift assay; method in brief: as §2
[6] = target: T4, Bromodomain-containing protein 4 (Homo sapiens, UniProt O60885); details: dose 50.0 µM
[7] = Antiproliferative activity against human Androgen-resistant 22Rv1 cells assessed as reduction in cell viability measured after 72 hrs by MTS assay; type: functional, cell-based; details: 22Rv1, 72 h; method in brief: as §3
[8] = target: T3, Bromodomain testis-specific protein; experiment: Binding affinity to human partial length BRDT BD2 (K250 to E382 residues) expressed in bacterial expression system using H4K5acIC8acK12acK16ac-biotinylated peptide as substrate preincubated for 30 mins followed by substrate addition by AlphaScreen assay
Method in brief: (§4)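 AlphaScreen. Biotinylated H4K5acK8acK12acK16ac peptide added at equal concentration to protein for 30 min. Donor and acceptor beads (25 µg/mL each) added, ≥1 h in the dark. Triplicate, curve-fitted, SEM.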

[9] = target: T2, Bromodomain-containing protein 3; experiment: Induction of BRD3 degradation in human PC-3 cells incubated for 16 hrs by immunoblotting analysis; type: cell-based
Method in brief: (§5)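 MDA-MB-231 or PC-3 cells at 50% confluence in DMEM/10% FBS/pen-strep, treated 16 h with doses falling tenfold from 10 µM to 1 nM. RIPA lysates immunoblotted for BRD2, BRD3 and BRD4 with GAPDH as control. DC50 derived from band densitometry. SEM, n = 2.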

VCaP [10] = experiment: Downregulation of TMPRSS2 gene levels in human VCaP cells incubated for 24 hrs by qRT-PCR analysis; type: functional, cell-based; details: dose 25-2500 nM; method in brief: as §1
[11] = target: T1, Bromodomain-containing protein 2; experiment: Induction of BRD2 degradation in human MDA-MB-231 cells assessed as decrease in BET half life at 10 uM incubated for 8 hrs in presence of cycloheximide by immunoblotting analysis; type: cell-based
Method in brief: (§6)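 MDA-MB-231 time-course. Cells given 50 µg/mL cycloheximide plus DMSO, or 50 µg/mL cycloheximide plus 10 µM compound. RIPA lysates immunoblotted for BRD2, BRD3 and BRD4 with GAPDH as control.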
Target sequence in this assay (P25440 whole entry, looked up, the tested form may be a part): as the sequence (P25440 whole entry, looked up, the tested form may be a part) above

VCaP [12] = experiment: Downregulation of ERG gene levels in human VCaP cells incubated for 24 hrs by qRT-PCR analysis; type: functional, cell-based; details: dose 25-2500 nM; method in brief: as §1
[13] = target: T4, Bromodomain-containing protein 4; experiment: Induction of BRD4 degradation in human MDA-MB-231 cells at 10 uM by immunoblotting analysis; type: cell-based; details: time 8.0 hrs
[14] = Induction of degradation in human PC-3 cells incubated for 16 hrs by immunoblotting analysis
[15] = target: T4, Bromodomain-containing protein 4; experiment: Binding affinity to human partial length BRD4 BD1 (N44 to E168 residues) expressed in bacterial expression system using H4K5acIC8acK12acK16ac-biotinylated peptide as substrate preincubated for 30 mins followed by substrate addition by AlphaScreen assay
VCaP [16] = experiment: Antiproliferative activity against AR-positive human VCaP cells assessed as reduction in cell viability measured after 72 hrs by MTS assay; type: functional, cell-based
Method in brief: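 VCaP cells in 96-well plates, compound serially diluted in DMSO and run in triplicate wells for 72 h. MTS reagent added for 2 h, absorbance read at 490 nm. % cytotoxicity = (A_medium − A_treatment)/A_medium × 100. EC50 and SD taken from dose-response curves, at least three independent experiments.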

[17] = target: T1, Bromodomain-containing protein 2; experiment: Induction of BRD2 degradation in human PC-3 cells incubated for 16 hrs by immunoblotting analysis; type: cell-based; method in brief: as §5
Target sequence in this assay (P25440 whole entry, the tested form may be a part): as the sequence (P25440 whole entry, looked up, the tested form may be a part) above

LNCaP = experiment: Antiproliferative activity against androgen-sensitive human LNCaP cells assessed as reduction in cell viability measured after 72 hrs by MTS assay; type: functional, cell-based; method in brief: as §3
[18] = target: T2, Bromodomain-containing protein 3; experiment: Induction of BRD3 degradation in human MDA-MB-231 cells assessed as decrease in BET half life at 10 uM incubated for 8 hrs in presence of cycloheximide by immunoblotting analysis; type: cell-based; method in brief: as §6
Target sequence in this assay (Q15059 2-726 limits assumed): as the sequence (Q15059 2-726 limits assumed) above

[19] = target: T4, Bromodomain-containing protein 4; experiment: Induction of BRD4 degradation in human MDA-MB-231 cells incubated for 16 hrs by immunoblotting analysis; type: cell-based; method in brief: as §5
[20] = target: T1, Bromodomain-containing protein 2; experiment: Binding affinity to human partial length BRD2 BD1 (K71 to N194 residues) expressed in bacterial expression system using H4K5acIC8acK12acK16ac-biotinylated peptide as substrate preincubated for 30 mins followed by substrate addition by AlphaScreen assay; method in brief: as §4
Target sequence in this assay (P25440 whole entry, the tested form may be a part): as the sequence (P25440 whole entry, looked up, the tested form may be a part) above

[21] = target: T4, Bromodomain-containing protein 4; experiment: Binding affinity to human partial length BRD4 BD2 (K333 to E460 residues) expressed in bacterial expression system using H4K5acIC8acK12acK16ac-biotinylated peptide as substrate preincubated for 30 mins followed by substrate addition by AlphaScreen assay

## CC(=O)OC[C@]12CC[C@H]3[C@@H](C[C@H]4O[C@]45CC=CC(=O)[C@]35C)[C@]1(O)CC[C@@]2(O)[C@@](C)(O)[C@H]1CC(C)=C(C)C(=O)O1
VCaP [1]
  Activity: Dose-Dependent Effect
[2]
  ΔTm: 8.23 °C
[3]
  ΔTm: 10.4 °C
PC-3
  EC50: 63 nM
[4]
  Activity: inactive
[5]
  ΔTm: 9.57 °C
[6]
  ΔTm: 7.33 °C
[7]
  EC50: 30.3 nM
[8]
  IC50: 119 nM
[9]
  Activity: Dose-Dependent Effect
  DC50: 7290 nM
VCaP [10]
  Activity: Dose-Dependent Effect
[11]
  Activity: Active
VCaP [12]
  Activity: Dose-Dependent Effect
[13]
  Activity: Active
[14]
  Activity: Dose-Dependent Effect
[15]
  IC50: 17.9 nM
VCaP [16]
  EC50: 30.5 nM
[17]
  DC50: > 10000 nM
LNCaP
  EC50: 21.6 nM
[18]
  Activity: Active
[19]
  Activity: Dose-Dependent Effect
  DC50: 41.6 nM
[20]
  IC50: 103 nM
[21]
  IC50: 142 nM
